Test results taken from ChEMBL document CHEMBL5370587, “Fungal Anthraquinone Photoantimicrobials Challenge the Dogma of Cationic Photosensitizers” (J Nat Prod, 2023).
pEC50: −log10 of the molar value.

Tests used:
AGS [1] = assay: Phototoxicity against human AGS cells assessed as reduction in cell growth preincubated with compound for 24 hrs followed by blue light irradiation at 468 nm for 7 mins 30 sec and measured after 48 hrs by SRB assay; format: functional, cell-based; conditions: light or radiation study
Outline: (§1)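 Cells (A549 2000, AGS 2500, T24 1500 per well) seeded in Opti-MEM with 2.4% FCS. After 24 h, treated with 25.0−0.3 μM (six levels). After another 24 h, medium was replaced and cells got blue light (468±27 nm, 9.3 J/cm²). Held 48 h at 37 °C, 5% CO2, then TCA-fixed and SRB-stained, read at 540 nm. EC50 from variable-slope fit with 95% CI.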

Candida albicans [2] = assay: Antifungal activity against Candida albicans 501670 assessed as reduction in microbial growth preincubated for 60 mins under dark condition followed by 428 nm light irradiation and measured after 20 to 24 hrs by RPMI-1640 based dilution assay; conditions: Candida albicans, 501670, light or radiation study
Candida albicans [3] = assay: Antifungal activity against Candida albicans 501670 assessed as reduction in microbial growth preincubated for 60 mins under dark condition followed by 530 nm light irradiation and measured after 20 to 24 hrs by RPMI-1640 based dilution assay; conditions: Candida albicans, 501670, light or radiation study
AGS [4] = assay: Phototoxicity against human AGS cells assessed as reduction in cell growth preincubated with compound for 24 hrs followed by green light irradiation at 519 nm for 22 mins 23 sec and measured after 48 hrs by SRB assay; format: functional, cell-based; conditions: light or radiation study
Outline: (§2)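 Cells (A549 2000, AGS 2500, T24 1500 per well) seeded in Opti-MEM with 2.4% FCS and dosed 24 h later at six concentrations, 25.0−0.3 μM. After a further 24 h, fresh medium was added and cells got green light (519±33 nm, 30.0 J/cm²). Then 48 h at 37 °C, 5% CO2. Read-out by TCA fixation, SRB stain and absorbance at 540 nm. EC50 from Hill fit with 95% CI.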

Staphylococcus aureus [5] = assay: Antibacterial activity against Staphylococcus aureus DSM1104 assessed as reduction in microbial growth preincubated for 60 mins under dark condition followed by 428 nm light irradiation and measured after 20 to 24 hrs by muller hinton broth based dilution assay; format: functional; conditions: DSM1104, light or radiation study, time 21-25 hrs
Outline: (§3)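 PhotoMIC (modified EUCAST broth microdilution): 0.5 McFarland suspensions diluted 1:50 in Mueller-Hinton broth (bacteria, 2–8 × 10⁵ CFU/mL) or 1:10 in double-strength RPMI-1640 (yeast, 0.5–2.5 × 10⁵ CFU/mL); ≥10 concentrations, biological triplicates; 60 min dark preincubation, then 30 J/cm² irradiation or dark duplicate plate; 37 °C, 20–24 h; turbidity versus growth control, blanks subtracted.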

Staphylococcus aureus [6] = assay: Antibacterial activity against Staphylococcus aureus DSM1104 assessed as reduction in microbial growth preincubated for 60 mins under dark condition followed by 530 nm light irradiation and measured after 20 to 24 hrs by muller hinton broth based dilution assay; format: functional; conditions: DSM1104, light or radiation study, time 21-25 hrs; outline: as §3
Staphylococcus aureus [7] = assay: Antibacterial activity against Staphylococcus aureus DSM1104 assessed as reduction in microbial growth preincubated for 60 mins under dark condition and measured after 20 to 24 hrs at room temperature by muller hinton broth based dilution assay; format: functional; conditions: time 20-24 hrs
Outline: (§4)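 Bacteria grown overnight at 37 °C for 15−18 h in the dark, then set to 0.5 McFarland (read at 600 nm) and diluted 1:50 in Müller-Hinton broth to (2–8) × 10⁵ CFU/mL. Dark plate held at room temperature, then incubated at 37 °C. After 20−24 h, turbidity was read against the untreated growth control, with blanks subtracted. Compounds tested at ≥10 concentrations in biological triplicate.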

Candida albicans [8] = assay: Antifungal activity against Candida albicans 501670 assessed as reduction in microbial growth preincubated for 60 mins under dark condition followed by 478 nm light irradiation and measured after 20 to 24 hrs by RPMI-1640 based dilution assay; conditions: Candida albicans, 501670, light or radiation study
T-24 [9] = assay: Phototoxicity against human T24 cells assessed as reduction in cell growth preincubated with compound for 24 hrs followed by green light irradiation at 519 nm for 22 mins 23 sec and measured after 48 hrs by SRB assay; format: functional, cell-based; conditions: T-24, light or radiation study; outline: as §2
A549 [10] = assay: Phototoxicity against human A549 cells assessed as reduction in cell growth preincubated with compound for 24 hrs followed by green light irradiation at 519 nm for 22 mins 23 sec and measured after 48 hrs by SRB assay; format: functional, cell-based; conditions: A549, light or radiation study; outline: as §2
A549 [11] = assay: Phototoxicity against human A549 cells assessed as reduction in cell growth preincubated with compound for 24 hrs followed by blue light irradiation at 468 nm for 7 mins 30 sec and measured after 48 hrs by SRB assay; format: functional, cell-based; conditions: A549, light or radiation study; outline: as §1
AGS [12] = assay: Phototoxicity against human AGS cells assessed as reduction in cell growth preincubated with compound for 24 hrs under dark condition and measured after 48 hrs by SRB assay; format: functional, cell-based; conditions: light or radiation study
Outline: (§5)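 Dark control plate processed the same way: cells (A549 2000, AGS 2500, T24 1500 per well) in Opti-MEM with 2.4% FCS, dosed at 25.0−0.3 μM 24 h after seeding. Medium renewed after 24 h, then 48 h further at 37 °C, 5% CO2 without light. SRB read-out at 540 nm after TCA fixation. EC50 with 95% CI from variable-slope fit.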

T-24 [13] = assay: Phototoxicity against human T24 cells assessed as reduction in cell growth preincubated with compound for 24 hrs followed by blue light irradiation at 468 nm for 7 mins 30 sec and measured after 48 hrs by SRB assay; format: functional, cell-based; conditions: T-24, light or radiation study; outline: as §1
Candida albicans [14] = assay: Antifungal activity against Candida albicans 501670 assessed as reduction in microbial growth preincubated for 60 mins under dark condition and measured after 20 to 24 hrs at room temperature by RPMI-1640 based dilution assay
Escherichia coli [15] = assay: Antibacterial activity against Escherichia coli DSM1103 assessed as reduction in microbial growth preincubated for 60 mins under dark condition followed by 428 nm light irradiation and measured after 20 to 24 hrs by muller hinton broth based dilution assay; format: functional; conditions: DSM1103, light or radiation study, time 21-25 hrs; outline: as §3
A549 [16] = assay: Photo index, ratio of EC50 for human A549 cells killed in the absence of light to EC50 for human A549 cells killed after irradiation; format: functional
Outline: (§6)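 SRB assay: cells seeded in Opti-MEM with 2.4% FCS, treated 24 h later with 0.3–25.0 μM, medium replaced after 24 h. Duplicate plates were irradiated with blue light (468 nm, 9.3 J/cm²) or green light (519 nm, 30.0 J/cm²), or kept dark, then held 48 h at 37 °C, 5% CO₂. EC50 from Hill fit; photoindex = EC50 dark / EC50 irradiated.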

Staphylococcus aureus [17] = assay: Antibacterial activity against Staphylococcus aureus DSM1104 assessed as reduction in microbial growth preincubated for 60 mins under dark condition followed by 478 nm light irradiation and measured after 20 to 24 hrs by muller hinton broth based dilution assay; format: functional; conditions: DSM1104, light or radiation study, time 21-25 hrs; outline: as §3
T-24 [18] = assay: Photo index, ratio of EC50 for human T24 cells killed in the absence of light to EC50 for human T24 cells killed after irradiation; format: functional; outline: as §6
T-24 [19] = assay: Phototoxicity against human T24 cells assessed as reduction in cell growth preincubated with compound for 24 hrs under dark condition and measured after 48 hrs by SRB assay; format: functional, cell-based; conditions: T-24, light or radiation study; outline: as §5
A549 [20] = assay: Phototoxicity against human A549 cells assessed as reduction in cell growth preincubated with compound for 24 hrs under dark condition and measured after 48 hrs by SRB assay; format: functional, cell-based; conditions: A549, light or radiation study; outline: as §5
Escherichia coli [21] = assay: Antibacterial activity against Escherichia coli DSM1103 assessed as reduction in microbial growth preincubated for 60 mins under dark condition and measured after 20 to 24 hrs at room temperature by muller hinton broth based dilution assay; format: functional; conditions: time 20-24 hrs; outline: as §4
Escherichia coli [22] = assay: Antibacterial activity against Escherichia coli DSM1103 assessed as reduction in microbial growth preincubated for 60 mins under dark condition followed by 428 to 530 nm light irradiation and measured after 20 to 24 hrs by muller hinton broth based dilution assay; format: functional; conditions: DSM1103, light or radiation study, time 21-25 hrs
Outline: (§7)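 Bacterial inoculum set to 0.5 McFarland (600 nm) and diluted 1:50 in Müller-Hinton broth to (2–8) × 10⁵ CFU/mL. After 60 min dark preincubation the plate received H = 30 J/cm² from LED panels (468±27, 519±33, 478±22 or 523±33 nm). Incubated at 37 °C in the dark for 20−24 h. Turbidity read against growth control, blanks subtracted. ≥10 concentrations, biological triplicate.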

Staphylococcus aureus [23] = assay: Antibacterial activity against Staphylococcus aureus DSM1104 assessed as reduction in microbial growth preincubated for 60 mins under dark condition followed by 428 to 530 nm light irradiation and measured after 20 to 24 hrs by muller hinton broth based dilution assay; format: functional; conditions: DSM1104, light or radiation study, time 21-25 hrs; outline: as §7
Candida albicans [24] = assay: Antifungal activity against Candida albicans 501670 assessed as reduction in microbial growth preincubated for 60 mins under dark condition followed by 428 to 530 nm light irradiation and measured after 20 to 24 hrs by muller hinton broth based dilution assay; format: functional; conditions: Candida albicans, 501670, light or radiation study; in the assay text read “RPMI-1640” for “muller hinton broth”; time 21-25 hrs
Outline: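 Yeast set to 0.5 McFarland (530 nm), diluted 1:10 in double-strength RPMI-1640 to (0.5−2.5) × 10⁵ CFU/mL. Irradiated at H = 30 J/cm² after 60 min dark preincubation, then kept dark at 37 °C for 20−24 h. Growth inhibition by turbidity versus growth control, blanks subtracted. ≥10 concentrations in biological triplicate.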

Row | Compound | pEC50 (AGS [1]) | MIC (Staphylococcus aureus [7]) | pEC50 (A549 [11]) | pEC50 (AGS [12]) | pEC50 (T-24 [13]) | MIC (Candida albicans [14]) | pEC50 (T-24 [19]) | pEC50 (A549 [20]) | MIC (Escherichia coli [21]) | MIC (Escherichia coli [22]) | MIC (Staphylococcus aureus [23]) | MIC (Candida albicans [24]) | further results
1 | COc1c(O)c(O)c2c(c1O)C(=O)c1cc(C)cc(O)c1C2=O | < 4.60 | > 79 µM | < 4.60 | < 4.60 | < 4.60 | > 79 µM | 4.61 | < 4.60 | – | – | – | – | MIC (Candida albicans [2]): 39.5 µM; MIC (Candida albicans [3]): 39.5 µM; pEC50 (AGS [4]): < 4.60; MIC (Staphylococcus aureus [5]): 39.5 µM; MIC (Staphylococcus aureus [6]): 2.37 µM; MIC (Candida albicans [8]): 19.7 µM; pEC50 (T-24 [9]): 4.94; pEC50 (A549 [10]): 4.79; MIC (Escherichia coli [15]): > 79 µM; Ratio EC50 (A549 [16]): >1.5; MIC (Staphylococcus aureus [17]): 4.74 µM; Ratio EC50 (T-24 [18]): 2.1
2 | Cc1cc(O[C@@H]2O[C@H](CO)[C@@H](O)[C@H](O)[C@H]2O)c2c(c1)C(=O)c1cc(O)cc(O)c1C2=O | < 4.60 | > 115 µM | < 4.60 | < 4.60 | < 4.60 | > 115 µM | < 4.60 | < 4.60 | > 115 µM | > 115 µM | > 115 µM | > 115 µM | –
3 | Cc1cc(O[C@@H]2O[C@H](CO)[C@@H](O)[C@H](O)[C@H]2O)c2c(c1)C(=O)c1cc(O[C@@H]3O[C@H](CO)[C@@H](O)[C@H](O)[C@H]3O)cc(O)c1C2=O | < 4.60 | > 84 µM | < 4.60 | < 4.60 | < 4.60 | > 84 µM | < 4.60 | < 4.60 | > 84 µM | > 84 µM | > 84 µM | > 84 µM | –
4 | COc1c(O)c(O)c2c(c1O)C(=O)c1cc(C)cc(O[C@@H]3O[C@H](CO)[C@@H](O)[C@H](O)[C@H]3O)c1C2=O | < 4.60 | > 105 µM | < 4.60 | < 4.60 | < 4.60 | > 105 µM | < 4.60 | < 4.60 | > 105 µM | > 105 µM | > 105 µM | > 105 µM | pEC50 (AGS [4]): < 4.60; pEC50 (T-24 [9]): < 4.60; pEC50 (A549 [10]): < 4.60
5 | C[C@@H]1[C@H](O)[C@@H](C)/C=C/C=C/C=C/C=C/C=C/C=C/C=C/[C@H](O[C@@H]2O[C@H](C)[C@@H](O)[C@H](N)[C@@H]2O)C[C@@H]2O[C@](O)(C[C@@H](O)C[C@@H](O)[C@H](O)CC[C@@H](O)C[C@@H](O)CC(=O)O[C@H]1C)C[C@H](O)[C@H]2C(=O)O [AMPHOTERICIN B] | – | – | – | – | – | 0.22 µM | – | – | – | – | – | – | –
6 | O=C(N[C@H](CO)[C@H](O)c1ccc([N+](=O)[O-])cc1)C(Cl)Cl [CHLORAMPHENICOL] | – | – | – | – | – | – | – | – | 6.1 µM | – | – | – | –
7 | CC[C@H]1OC(=O)[C@H](C)[C@@H](O[C@H]2C[C@@](C)(OC)[C@@H](O)[C@H](C)O2)[C@H](C)[C@@H](O[C@@H]2O[C@H](C)C[C@H](N(C)C)[C@H]2O)[C@](C)(O)C[C@@H](C)C(=O)[C@H](C)[C@@H](O)[C@]1(C)O [ERYTHROMYCIN] | – | 1.4 µM | – | – | – | – | – | – | – | – | – | – | –
